In ChEMBL document CHEMBL1124531, “Intercalating agents with covalent bond forming capability. A novel type of potential anticancer agents. 2. Derivatives of chrysophanol and emodin” (1989):
pIC50: −log10 of the molar value.

Tests used:
L1210 = experiment: Inhibitory activity against murine L1210 leukemic cell growth; type: functional; conditions: Mus musculus, read-out: ID50 (the source's name)
Nucleic Acid [1] = experiment: Ratio for human acute promyelocytic leukemia cells(HL-60) cell growth inhibition and [3H]TdR incorporation into DNA in HL-60 cells; type: functional, cell-based
Nucleic Acid [2] = experiment: Inhibitory activity against [3H]TdR incorporation into DNA in HL-60 cells during the initial 30-min period.; type: functional, cell-based; conditions: Homo sapiens
Outline: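 HL-60 cells (2.5 × 10^6/mL) preincubated 15 min with compound at four to six concentrations in 0.2% DMSO, then pulsed with [3H-methyl]TdR (1 μCi, 0.15 nmol/mL) for 30 min; radioactivity in isolated DNA fraction counted; compound-free DMSO control as reference.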

HL-60 = experiment: Inhibitory activity against human acute promyelocytic leukemia cells(HL-60) cell growth on 72 hr of exposure of the compound.; type: functional; conditions: HL-60, 72 h, read-out: ID50 (the source's name)

SMILES	pIC50 (L1210)	pIC50 (HL-60)	Ratio (Nucleic Acid [1])	ID50 (Nucleic Acid [2]) [µM]
COc1cc(O)c2c(c1)C(=O)c1cc(CNCCCl)cc(O)c1C2=O	4.74	5.04	23.9	220
COc1cc(O)c2c(c1)C(=O)c1cc(CN(CCO)CCO)cc(O)c1C2=O	4.85	5.18	5.2	45
CNC(=O)OCCN(CCOC(=O)NC)Cc1cc(OC)c2c(c1)C(=O)c1cccc(O)c1C2=O	4.05	4.92	1	12
COc1cccc2c1C(=O)c1c(OC)cc(C)cc1C2=O	4.55		1.9	19
COc1cc(O)c2c(c1)C(=O)c1cc(CN(CCCl)CCCl)cc(O)c1C2=O		6.21	19.7	12
COc1cccc2c1C(=O)c1c(OC)cc(CN(CCCl)CCCl)cc1C2=O	4.89	5.74	7.8	14
CCN(CC)Cc1cc(OC)c2c(c1)C(=O)c1cccc(OC)c1C2=O	3.89	4.52	6.3	19
COc1cc(O)c2c(c1)C(=O)c1cc(CBr)cc(O)c1C2=O	4.23	4.60	13.6	340
COc1cc(OC)c2c(c1)C(=O)c1cc(C)cc(OC)c1C2=O	4.00	4.31	0.43	21
COc1cccc2c1C(=O)c1c(OC)cc(CN(CCO)CCO)cc1C2=O	< 4.30	3.31	0.03	14
CC(C)NC(=O)OCCN(CCOC(=O)NC(C)C)Cc1cc(O)c2c(c1)C(=O)c1cccc(O)c1C2=O	4.57	4.57	0.63	17
COc1cccc2c1C(=O)c1c(OC)cc(CNCCO)cc1C2=O	3.85	4.26	0.84	46
CNC(=O)OCCN(CCOC(=O)NC)Cc1cc(OC)c2c(c1)C(=O)c1cccc(OC)c1C2=O	4.14	5.02	0.99	9.4
COc1cc(O)c2c(c1)C(=O)c1cc(CN(CCCl)CCCl)cc(OC)c1C2=O	5.48	6.28	10.4	5.4
O=C1c2cccc(O)c2C(=O)c2c(O)cc(CNCCCl)cc21	5.15	5.12	5.2	39
COc1cc(OC)c2c(c1)C(=O)c1cc(CNCCCl)cc(OC)c1C2=O	4.49	5.24	3.1	18
COc1cc(OC)c2c(c1)C(=O)c1cc(C(Br)Br)cc(OC)c1C2=O	4.39	5.22	9.7	58
COc1cc(OC)c2c(c1)C(=O)c1cc(CNCCO)cc(OC)c1C2=O	4.77	3.96	0.24	26
COc1cc(CN(CCCl)CCCl)cc2c1C(=O)c1c(O)cccc1C2=O		6.41	38.5	15
COc1cc(CN(CCO)CCO)cc2c1C(=O)c1c(O)cccc1C2=O	< 4.62	4.68	4.2	89
O=C1c2cccc(O)c2C(=O)c2c(O)cc(CN(CCCl)CCCl)cc21		6.74	383	69
CNC(=O)OCCN(CCOC(=O)NC)Cc1cc(O)c2c(c1)C(=O)c1cccc(O)c1C2=O	< 4.74	3.68	0.13	28
COc1cc(OC)c2c(c1)C(=O)c1cc(CN(CCO)CCO)cc(OC)c1C2=O	< 4.57	4.00	0.17	17
COc1cc(OC)c2c(c1)C(=O)c1cc(CN(CCCl)CCCl)cc(OC)c1C2=O	5.57	5.70	4.5	8.9
COc1cccc2c1C(=O)c1c(OC)cc(CNCCCl)cc1C2=O	4.59	4.07	0.22	19

The next lines start with results.

pIC50 (L1210)	pIC50 (HL-60)	SMILES	Ratio (Nucleic Acid [1])	ID50 (Nucleic Acid [2]) [µM]
5.16	5.10	CCN(CC)Cc1cc(OC)c2c(c1)C(=O)c1cc(OC)cc(OC)c1C2=O	0.53	4.2
6.17	5.49	O=C1c2cccc(O)c2C(=O)c2c(O)cc(CNCCCO)cc21	5	16
9.00	7.01	COc1cc(O)c2c(c1)C(=O)c1cc(C(Br)Br)cc(OC)c1C2=O	237	23
5.92	5.47	CCN(CC)Cc1cc(O)c2c(c1)C(=O)c1cc(OC)cc(O)c1C2=O	10.3	35
5.92	4.32	CCNCc1cc(OC)c2c(c1)C(=O)c1cccc(OC)c1C2=O	0.6	29
6.30	5.80	COc1cc(O)c2c(c1)C(=O)c1cc(CNCCO)cc(O)c1C2=O	7.5	12
9.00	6.72	COc1cc(O)c2c(c1)C(=O)c1cc(C(Br)Br)cc(O)c1C2=O	579	110
6.05	5.68	COc1cccc2c1C(=O)c1c(OC)cc(C(Br)Br)cc1C2=O	4.3	9
5.23	5.48	O=C1c2cccc(O)c2C(=O)c2c(O)cc(CN(CCO)CCO)cc21	4.2	14
5.66	5.57	CN(C)Cc1cc(O)c2c(c1)C(=O)c1cccc(O)c1C2=O	3.3	9.3
5.80	5.68	O=C1c2cccc(O)c2C(=O)c2c(O)cc(CN3CCCC3)cc21	4.8	10
6.11	5.06	CCNCc1cc(O)c2c(c1)C(=O)c1cccc(O)c1C2=O	2.1	18
5.13	5.32	O=C1c2cccc(O)c2C(=O)c2c(O)cc(Cn3ccnc3)cc21	9	43
6.36	5.60	O=C1c2cccc(O)c2C(=O)c2c(O)cc(C(Br)Br)cc21	15.6	39
4.92	5.28	CCN(CC)Cc1cc(OC)c2c(c1)C(=O)c1cccc(O)c1C2=O	2.7	14
5.55	5.74	CCN(CC)Cc1cc(O)c2c(c1)C(=O)c1cccc(O)c1C2=O	7.8	14
5.06	5.15	COc1cc(CBr)cc2c1C(=O)c1c(O)cccc1C2=O	1.7	12
5.07	4.96	NCc1cc(O)c2c(c1)C(=O)c1cccc(O)c1C2=O	2.3	25
5.16	5.17	CCN(CC)Cc1cc(OC)c2c(c1)C(=O)c1cc(OC)cc(O)c1C2=O	26.9	180
5.40	5.55	O=C1c2cccc(O)c2C(=O)c2c(O)cc(CN3CCCCC3)cc21	22.5	63
6.17	4.08	COc1cc(OC)c2c(c1)C(=O)c1cc(CBr)cc(OC)c1C2=O	0.14	12
5.04	5.36	COc1cccc2c1C(=O)c1c(OC)cc(CBr)cc1C2=O	2.5	11
5.01	4.77	CCNCc1cc(OC)c2c(c1)C(=O)c1cc(OC)cc(OC)c1C2=O	0.76	13
6.14	5.68	CCNCc1cc(O)c2c(c1)C(=O)c1cc(OC)cc(O)c1C2=O	6.2	13
5.34	5.39	CCCCNCc1cc(O)c2c(c1)C(=O)c1cccc(O)c1C2=O	6.1	25
6.80		O=C1c2cccc(O)c2C(=O)c2c(O)cc(CNCCO)cc21	17.4	15
10.38	7.22	COc1cc(C(Br)Br)cc2c1C(=O)c1c(O)cccc1C2=O	217	13
7.17	5.77	COc1cc(O)c2c(c1)C(=O)c1cc(CBr)cc(OC)c1C2=O	41	70
5.07	5.15	O=C1c2cccc(O)c2C(=O)c2c(O)cc(CBr)cc21	2.3	16
5.06	< 3.30	COc1cc(O)c2c(c1)C(=O)c1cc(CN(CCO)CCO)cc(OC)c1C2=O	0.02	9.6
